# Compound activity from PubChem BioAssay.
# Rev-erbA mod: modulates human Rev-erb alpha binding to DNA | P20393 | Rev-erbα–FITC-DNA binding, fluorescence polarization, 90 min | activity, % at 10 µM | 370,000 compounds, 0.79% hits | AID 1259318;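 active = activity above about 14%, limit read from the data; passing the limit was not always enough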;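 also: 0% = DMSO wells with 35 nM protein and 100% = DMSO wells with 750 nM protein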
# NR2E3 ag-1: activates human NR2E3 receptor | Q9Y5X4 | CHO-S Gal4-NCOR/VP16-NR2E3 two-hybrid, luciferase | inhibition of corepressor binding, % at 3.98 µM | 360,000 compounds, 0.35% hits;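 active = inhibition above the mean of all tested compounds plus 3 SD, cut at about 70% in these data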;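 also: 0% = DMSO with NR2E3 transfected cells and 100% = cells lacking NR2E3 construct; higher means lower luciferase signal from less NR2E3 corepressor binding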
# PG9 binder: small molecules binding HIV-1 gp120 antibody PG9; TR-FRET gp120-PG9 antibody binding; 360,000 compounds, 0.43% hits; inhibition, % at 6.7 µM; AID 624416; in the data active = inhibition above about 8.5%
# NR2E3 ag-2: NR2E3 (human) agonism | Q9Y5X4 | GST-NR2E3/biotin-RetCOR TR-FRET, 1536-well | inhibition of corepressor binding, % at 4.78 µM | 320,000 compounds, 0.12% hits;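 active = percent inhibition above the cutoff of mean plus 3 SD of all tested compounds, set per screening campaign, cut at about 20% in these data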;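 also: 0% = DMSO wells and 100% = biotin wells as full block of FRET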
#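 System: GST-tagged NR2E3 plus biotinylated RetCOR corepressor; Buffer or medium: pH 7.5 Tris-based buffer; Probe or stimulus: RetCOR corepressor, biotinylated, 7 nM; Doses: compound at 4.8 µM, single dose; Schedule: 5 h incubation at 4 °C; Technique: time-resolved FRET; Evaluation: percent inhibition of TR-FRET ratio; Replication: one well per compound, singlicate testing.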
# Rev-erbA confirm: Rev-erb alpha (human) modulation, hit confirmation; shares compounds with Rev-erbA mod; Rev-erb alpha FITC-DNA binding, fluorescence polarization, 90 min; activation, % at 25 µM; 3,000 compounds, 61% hits; AID 1259319;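 active = activation at or above a set limit, or at least 3 SD above the negative control mean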;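 also: 0% = 35 nM protein with DMSO and 100% = 750 nM protein high control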
# RORg counter: affects RORgamma DNA binding in a Rev-erb alpha counter-screen. shares compounds with Rev-erbA mod. purified RORgamma protein-FITC-DNA binding, fluorescence polarization. IC50, µM. 910 compounds, 8% hits. AID 1259320;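 active = Compounds whose fitted half-maximal concentration for disrupting protein-DNA binding is below 10 micromolar; the record names Rev-erb in its text, so the target is in doubt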
# Numbers without * were called inactive; x = not tested or not shown. In the library only some 1.5% were active in any assay of this set; here they are far more common.
SMILES,Rev-erbA mod,NR2E3 ag-1,PG9 binder,NR2E3 ag-2,Rev-erbA confirm,others
Cc1ccc(-c2nc3c(c(=O)c4ccccc4n3C)c(=O)n2-c2ccc(F)cc2)cc1,69*,-27,-1,1,43*,RORg counter=2.7*
N#Cc1ccc(CSc2nc3sc4c(c3c(=O)n2-c2ccc(Br)cc2)CCCC4)cc1,23*,x,x,x,9,
COc1ccc(-n2c(SCC(=O)NNC(=S)Nc3ccccc3)nc3ccccc3c2=O)cc1,-1,x,x,x,x,
COc1cccc(NC(=O)CSc2nnc3ccc(-c4ccccn4)nn23)c1,35*,-8,0,x,-3,
CCOc1ccc2cc(C#N)c(SCC(=O)N3CCC(C)CC3)nc2c1,70*,-11,-1,2,34*,
C=CCn1cnc2sc(C(=O)Nc3ccccc3OC)c(C)c2c1=O,-6,-14,-2,-4,x,
COc1ccc(Cn2cc(CN3[C@H](CC(C)C)COc4cc(Br)ccc4S3(=O)=O)nn2)cc1,-2,x,x,x,x,
CC1COc2c(N3CCN(C)CC3)c(F)cc3c(=O)c(C(=O)O)cn1c23 (stereo not given),-4,-28,1,9,x,
O=C(OCC#CCSc1nnc(-c2ccccc2Cl)o1)c1ccc(F)cc1,-2,x,x,x,x,
CCOC(=O)/C(C#N)=C/Nc1cc(C(=O)OCC)cc2c(OC)c(OC)ccc12,31*,-4,1,x,-2,
CC(C)c1nc2sc3c(NCc4ccccc4)ncnc3c2c2c1COC(C)(C)C2,24*,20,0,-1,10,
Cc1cc(C(=O)COC(=O)C2COc3ccccc3O2)c(C)n1CC1CCCO1 (stereo not given),-1,-13,-1,-2,x,
O=C(Cn1nnc2c(cnn2-c2ccccc2)c1=O)NCc1cccs1,-6,-27,-2,4,x,
CCCCN(CCCC)c1nc2ccccc2nc1C(C#N)C(=O)NCCCOC (stereo not given),69*,-9,1,3,11,
Cc1ccc(OC[C@@H](O)CN2CCC(C(O)(c3ccccc3)c3ccccc3)CC2)cc1,-6,x,x,x,x,
COc1ccc2c(c1)c(=O)c(C(=O)c1ccc(F)cc1)cn2CC(=O)Nc1ccc(F)cc1,33*,-11,7,8,26*,
COc1cccc(/C=C2\CC3(OC(=O)c4ccc(Cl)cc4)CCCN2C3)c1 (stereo not given),1,x,x,x,x,
CCCCCCNC(=O)C(C#N)c1nc2ccccc2nc1N1CCOCC1 (stereo not given),40*,20,-2,-1,34*,RORg counter=>40
COc1ccccc1N=C1NC(=O)/C(=C/c2ccc(N(C)C)cc2)S1,25*,-84,-4,0,13,
CCOC(=O)c1c(-c2ccc(C)cc2)csc1NC(=S)NC(=O)c1ccccc1,1,-20,-4,3,x,
COc1ccc(C(=O)Nc2ccc(Oc3ncnc4sc(-c5ccccc5)cc34)cc2)cc1OC,20,-19,-1,-6,x,
COc1ccc(C2/C(=C(\O)c3ccc4c(c3)OCCO4)C(=O)C(=O)N2Cc2cccnc2)cc1OC (stereo not given),-6,-27,3,-2,x,
CC(C)(C)c1ccc(-c2nnc(SCC(=O)Nc3ccc(Oc4ccccc4)cc3)n2Cc2ccco2)cc1,2,x,x,x,x,
C/C(=N/NC(=O)c1cccnc1)c1cccc(O)c1,-6,x,x,x,x,
CN(C)c1ccc(C=C2C=C(c3ccccc3)OC2=O)cc1,32*,-19,-2,x,1,
SMILES,Rev-erbA mod,NR2E3 ag-1,PG9 binder,NR2E3 ag-2,Rev-erbA confirm,others
Cc1ccccc1NC(=O)OC1CCC12CCC(c1ccccc1)CC2 (stereo not given),7,x,x,x,x,
Cc1ccc2c3c(c(SCC(=O)Nc4nonc4C)nc2c1)CCCC3,26*,-12,0,0,39*,RORg counter=>40
Cc1cc(C)cc(C(=O)OCCN2CCN(C3CN(Cc4cn(Cc5ccccc5F)nn4)S(=O)(=O)C3)CC2)c1 (stereo not given),0,x,x,x,x,
COc1ccc(Cn2c(C)nc3c(c(=O)c4ccccc4n3C)c2=O)cc1,4,-20,-2,-5,x,
CC(NC(=O)c1ccc(-c2cc(C(F)(F)F)ccc2Cl)o1)c1ccccc1 (stereo not given),30*,3,4,3,45*,RORg counter=0.78*
CCOC(=O)C1=C(C(C)=O)C(c2cccnc2)C(C#N)=C(N)O1 (stereo not given),-8,-5,-1,-6,x,
COc1ccc(NC(=O)c2sc3ncn(CC(=O)N4CCCCC4)c(=O)c3c2C)cc1OC,-3,5,0,0,x,
